From ChEMBL document CHEMBL1148785, “Second generation tetrahydroquinoline-based protein farnesyltransferase inhibitors as antimalarials” (J Med Chem, 2007)

Experiments:
Plasmodium falciparum [1] = test: Inhibition of Plasmodium falciparum protein farnesyltransferase at 0.5 nM by scintillation proximity assay
Plasmodium falciparum [2] = test: Inhibition of Plasmodium falciparum protein farnesyltransferase at 50 nM by scintillation proximity assay
Plasmodium falciparum [3] = test: Antimalarial activity against Plasmodium falciparum 3D7; format: functional; details: Plasmodium falciparum, 3D7; read-out: ED50 (the source's name)
In short: (§1)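 Asynchronous culture in type A+ erythrocytes at 0.5% parasitemia and 0.5% hematocrit, grown in RPMI-1640 with 20% heat-inactivated human A+ plasma. Compound was serially diluted from a top final 5 µM, with DMSO vehicle as 100% growth. Plates ran 48 h at 37 °C under 5% CO2/5% O2/90% N2, then [3H]-hypoxanthine (0.3 µCi) for 24 h. Filter-harvested counts were corrected for the uninfected-RBC background. ED50 by linear regression; duplicates averaged.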

Plasmodium falciparum [4] = test: Antimalarial activity against Plasmodium falciparum K1; format: functional; details: Plasmodium falciparum, K1; read-out: ED50 (the source's name); in short: as §1
Plasmodium falciparum [5] = test: Inhibition of Plasmodium falciparum protein farnesyltransferase at 5 nM by scintillation proximity assay

inhibition (Plasmodium falciparum [1]) [%]	inhibition (Plasmodium falciparum [2]) [%]	EC50 (Plasmodium falciparum [3]) [nM]	EC50 (Plasmodium falciparum [4]) [nM]	inhibition (Plasmodium falciparum [5]) [%]	SMILES
5	66	2800	2300	17	Cn1cnc(S(=O)(=O)N(CC(=O)NC(C)(C)C)C2Cc3cc(C(=O)NC4CCCCC4)ccc3N(Cc3cncn3C)C2)c1 (stereo not given)
3	35	3400	3000	12	COC(=O)N1CCC(CN(C2Cc3cc(C#N)ccc3N(Cc3cccnc3)C2)S(=O)(=O)c2ccccn2)CC1 (stereo not given)
24	97	1000	800	81	Cn1cncc1CN1CC(N(Cc2cccc(C(=O)O)n2)S(=O)(=O)c2ccccn2)Cc2cc(C#N)ccc21 (stereo not given)
54	99	1.8	1.8	98	Cn1cnc(S(=O)(=O)N(CCn2cccc2)C2Cc3cc(C#N)ccc3N(Cc3cncn3C)C2)c1 (stereo not given)
66	98	550	650	13	Cn1cncc1CN1CC(N(CC2CCN(C(=O)OCc3ccccc3)CC2)S(=O)(=O)c2ccccn2)Cc2cc(C#N)ccc21 (stereo not given)
18	93	230	1000	64	COCCCN(C1Cc2cc(C#N)ccc2N(Cc2cncn2C)C1)S(=O)(=O)c1ccccn1 (stereo not given)
2	68	> 5000	> 5000	21	COC(=O)N1CCC(CN(C2Cc3cc(C#N)ccc3N(Cc3cncn3C)C2)S(=O)(=O)c2ccc3oc(=O)ccc3c2)CC1 (stereo not given)
54	96	70	55	90	Cn1cnc(S(=O)(=O)N(Cc2ccc(C#N)cc2)C2Cc3cc(C#N)ccc3N(Cc3cncn3C)C2)c1 (stereo not given)
0	37	> 5000	3950	3	COC(=O)N1CCC(CN(C2Cc3cc(C#N)ccc3N(Cc3cncn3C)C2)S(=O)(=O)C2CC2)CC1 (stereo not given)
23	97	381	395	73	Cn1cnc(CN2CC(N(CC(=O)NC(C)(C)C)S(=O)(=O)c3cn(C)cn3)Cc3cc(-c4ccccc4)ccc32)c1 (stereo not given)
91	91	65	75	47	Cn1cncc1CN1CC(N(CC2CCN(C(=O)OCC(F)(F)F)CC2)S(=O)(=O)c2ccccn2)Cc2cc(C#N)ccc21 (stereo not given)
10	92	2300	1900	61	COC(=O)c1ccsc1S(=O)(=O)N(CC1CCN(C(=O)OC)CC1)C1Cc2cc(C#N)ccc2N(Cc2cncn2C)C1 (stereo not given)
9	97	133	75	70	Cn1cncc1CN1CC(N(CCCNC(=O)OC(C)(C)C)S(=O)(=O)c2ccccn2)Cc2cc(C#N)ccc21 (stereo not given)
12	96	650	650	79	COC(=O)N1CCC(CN(C2Cc3cc(C#N)ccc3N(C(C)c3cnc[nH]3)C2)S(=O)(=O)c2ccccn2)CC1 (stereo not given)
25	98	10	36	96	Cn1cnc(S(=O)(=O)N(Cc2ccccn2)C2Cc3cc(C#N)ccc3N(Cc3cncn3C)C2)c1 (stereo not given)
36	99	71	75	93	Cn1cnc(S(=O)(=O)N(Cc2ccccc2C(F)(F)F)C2Cc3cc(C#N)ccc3N(Cc3cncn3C)C2)c1 (stereo not given)
0	38	3000	2800	0	Cn1cncc1CN1CC(N(CC2CCN(C(=O)Nc3ccc(Br)cc3)CC2)S(=O)(=O)c2ccccn2)Cc2cc(C#N)ccc21 (stereo not given)
0	3	> 5000	> 5000	0	Cc1oncc1S(=O)(=O)N(CC(=O)NC(C)(C)C)C1Cc2cc(C#N)ccc2N(Cc2cncn2C)C1 (stereo not given)
25	99	62	140	86	COC(=O)N1CCC(CN(C2Cc3cc(C#N)ccc3N(Cc3cncn3C)C2)S(=O)(=O)c2cc(C)cs2)CC1 (stereo not given)
0	64	2700	3100	15	CN(C)CCN(C1Cc2cc(C#N)ccc2N(Cc2cncn2C)C1)S(=O)(=O)c1cn(C)cn1 (stereo not given)
4	74	700	1000	28	Cn1cncc1CN1CC(N(Cc2ccccc2F)S(=O)(=O)c2cccc3nsnc23)Cc2cc(C#N)ccc21 (stereo not given)

inhibition (Plasmodium falciparum [1]) [%]	inhibition (Plasmodium falciparum [2]) [%]	EC50 (Plasmodium falciparum [3]) [nM]	EC50 (Plasmodium falciparum [4]) [nM]	inhibition (Plasmodium falciparum [5]) [%]	SMILES
5	11	> 5000	> 5000	2	CC(=O)Nc1nc(C)c(S(=O)(=O)N(CC(=O)NC(C)(C)C)C2Cc3cc(C#N)ccc3N(Cc3cncn3C)C2)s1 (stereo not given)
39	93	90	150	86	COC(=O)N1CCC(CN(C2Cc3cc(C#N)ccc3N(Cc3cncn3C)C2)S(=O)(=O)c2cccc(F)c2)CC1 (stereo not given)
8	99	65	70	82	Cn1cnc(S(=O)(=O)N(CCc2ccccc2C(F)(F)F)C2Cc3cc(C#N)ccc3N(Cc3cncn3C)C2)c1 (stereo not given)
38	99	165	330	91	Cn1cncc1CN1CC(N(Cc2ccc(S(C)(=O)=O)cc2)S(=O)(=O)c2ccccc2)Cc2cc(C#N)ccc21 (stereo not given)
5	89	> 5000	675	49	COC(=O)N1CCC(CN(C2Cc3cc(C#N)ccc3N(Cc3cncn3C)C2)S(=O)(=O)c2ccc(C(=O)O)o2)CC1 (stereo not given)
93	100	65	45	38	CC(C)NC(=O)N1CCC(CN(C2Cc3cc(C#N)ccc3N(Cc3cncn3C)C2)S(=O)(=O)c2ccccn2)CC1 (stereo not given)
43	100	16	16	98	Cn1cnc(S(=O)(=O)N(CCc2ccccc2F)C2Cc3cc(C#N)ccc3N(Cc3cncn3C)C2)c1 (stereo not given)
18	98	140	75	87	Cc1c(S(=O)(=O)N(CC2CCN(C(=O)OC(C)(C)C)CC2)C2Cc3cc(C#N)ccc3N(Cc3cncn3C)C2)ncn1C (stereo not given)
2	88	550	1700	39	COC(=O)N1CCC(CN(C2Cc3cc(C#N)ccc3N(Cc3cncn3C)C2)S(=O)(=O)c2cccc3ccccc23)CC1 (stereo not given)
4	81	300	250	32	Cn1cncc1CN1CC(N(CCCCCC(N)=O)S(=O)(=O)c2ccccn2)Cc2cc(C#N)ccc21 (stereo not given)
1	11	2600	3600	5	CCOc1ccccc1CN(C1Cc2cc(C#N)ccc2N(Cc2cncn2C)C1)S(=O)(=O)c1cn(C)cn1 (stereo not given)
67	95	12	16	91	Cn1cncc1CN1CC(N(CCn2ccnc2)S(=O)(=O)c2ccccn2)Cc2cc(C#N)ccc21 (stereo not given)
49	96	210	405	84	Cn1cncc1CN1CC(N(Cc2ccc(S(C)(=O)=O)cc2)S(=O)(=O)c2ccccn2)Cc2cc(C#N)ccc21 (stereo not given)
5	60	> 5000	4600	5	Cn1cnc(S(=O)(=O)N(CCCN)C2Cc3cc(C#N)ccc3N(Cc3cncn3C)C2)c1 (stereo not given)
0	33	950	2000	0	Cn1cncc1CN1CC(N(Cc2ccccc2F)C(=O)C2CC2)Cc2cc(C#N)ccc21 (stereo not given)
0	58	1600	2400	19	COC(=O)N1CCC(CN(C2Cc3cc(C#N)ccc3N(Cc3cncn3C)C2)S(=O)(=O)N(C)C)CC1 (stereo not given)
24	97	55	70	80	COC(=O)N1CCC(CN(C2Cc3cc(C#N)ccc3N(Cc3cncn3C)C2)S(=O)(=O)c2ccccc2Cl)CC1 (stereo not given)
50	99	40	100	93	Cn1cnc(S(=O)(=O)N(Cc2ccc(F)cc2)C2Cc3cc(C#N)ccc3N(Cc3cncn3C)C2)c1 (stereo not given)
0	79	3000	3700	26	Cc1oncc1CN(C1Cc2cc(-c3ccccc3)ccc2N(Cc2cn(C)cn2)C1)S(=O)(=O)c1cn(C)cn1 (stereo not given)
28	96	100	100	77	COC(=O)NCCCN(C1Cc2cc(C#N)ccc2N(Cc2cncn2C)C1)S(=O)(=O)c1ccccn1 (stereo not given)
